Active and inactive are the calls of the source. No cut-off for these calls is given here.
Tests used:
[1] = biological target: T1, Peroxisome proliferator-activated receptor gamma (Homo sapiens, UniProt P37231); experiment: (§1) Agonist activity at PPARgamma expressed in human HCA7 cells assessed as induction of peroxisome proliferator response element after 12 hrs by luciferase reporter assay; format: functional, cell-based
T1 sequence (P37231 whole entry): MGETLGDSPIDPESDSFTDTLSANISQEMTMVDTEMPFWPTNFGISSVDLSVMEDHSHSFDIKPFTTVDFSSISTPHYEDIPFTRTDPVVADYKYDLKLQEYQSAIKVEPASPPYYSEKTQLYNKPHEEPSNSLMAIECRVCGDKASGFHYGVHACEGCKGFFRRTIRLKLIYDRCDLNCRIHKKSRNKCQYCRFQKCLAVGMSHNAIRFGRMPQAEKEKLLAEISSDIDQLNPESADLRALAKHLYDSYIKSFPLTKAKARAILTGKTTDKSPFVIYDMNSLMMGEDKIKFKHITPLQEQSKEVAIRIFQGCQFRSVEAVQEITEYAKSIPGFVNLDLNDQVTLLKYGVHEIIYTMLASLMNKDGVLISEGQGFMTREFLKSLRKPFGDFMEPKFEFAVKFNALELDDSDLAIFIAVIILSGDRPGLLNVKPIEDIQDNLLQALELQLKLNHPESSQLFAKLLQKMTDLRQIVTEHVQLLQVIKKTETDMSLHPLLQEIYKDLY

[2] = biological target: Prostaglandin G/H synthase 1 (Homo sapiens) (UniProt P23219); experiment: Inhibition of cyclooxygenase 1 upto 4 uM
Chain of Prostaglandin G/H synthase 1 (Homo sapiens) (P23219 whole entry): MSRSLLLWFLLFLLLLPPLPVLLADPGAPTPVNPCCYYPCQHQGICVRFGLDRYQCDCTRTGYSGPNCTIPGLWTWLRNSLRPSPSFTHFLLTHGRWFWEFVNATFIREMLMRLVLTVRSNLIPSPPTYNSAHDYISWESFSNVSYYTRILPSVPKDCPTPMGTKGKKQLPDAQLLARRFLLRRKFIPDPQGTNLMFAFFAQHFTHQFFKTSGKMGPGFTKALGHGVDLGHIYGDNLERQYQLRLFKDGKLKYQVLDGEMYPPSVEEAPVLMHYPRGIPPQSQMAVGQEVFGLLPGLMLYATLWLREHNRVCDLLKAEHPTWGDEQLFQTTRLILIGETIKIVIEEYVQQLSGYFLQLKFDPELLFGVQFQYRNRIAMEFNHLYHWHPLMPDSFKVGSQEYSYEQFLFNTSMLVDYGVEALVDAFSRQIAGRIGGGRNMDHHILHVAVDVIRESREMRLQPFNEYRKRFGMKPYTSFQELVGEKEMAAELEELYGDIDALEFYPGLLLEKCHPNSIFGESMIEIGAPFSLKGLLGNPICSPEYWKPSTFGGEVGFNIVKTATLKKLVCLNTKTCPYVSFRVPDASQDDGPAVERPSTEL

[3] = biological target: T2, Peroxisome proliferator-activated receptor gamma (Homo sapiens) (UniProt P37231); experiment: as §1; format: functional, cell-based
T2 sequence (whole entry): T1 sequence (P37231 whole entry)

[4] = biological target: T2, Peroxisome proliferator-activated receptor gamma (Homo sapiens); experiment: Displacement of [3H]troglitazone from human PPARgamma ligand binding domain expressed in Escherichia coli by scintillation proximity assay
Outline: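 His-tagged human PPARγ-LBD from E. coli, biotinylated and bound to streptavidin SPA beads. Competition against 50 nM 3H-troglitazone with rising unlabeled compound. Buffer 50 mM HEPES pH 7, 50 mM KCl, 5 mM CHAPS, BSA, no dithiothreitol.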

[5] = biological target: T2, Peroxisome proliferator-activated receptor gamma (Homo sapiens); experiment: Stimulation of PPARgamma binding to P32-labeled peroxisome proliferator response element in human HCA7 cells nuclear extracts after 30 mins by electrophoretic mobility shift assay; format: cell-based
Outline: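 HCA7 cells treated with vehicle or 0.1–1 μM for 30 min, then nuclear extracts prepared. 5 μg nuclear protein preincubated 10 min at 25 °C in HEPES pH 7.9, glycerol, BSA, poly(dI·dC). 32P-labeled PPRE oligonucleotide added for 20 min at 25 °C. Specificity checked by 100-fold unlabeled or mutant competitor and PPARγ antibody supershift. Run on 4% native PAGE, read by autoradiography.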

[6] = biological target: T2, Peroxisome proliferator-activated receptor gamma (Homo sapiens); experiment: Agonist activity at PPARgamma in human HCA7 cells assessed as induction of L-FABP expression after 24 hrs by Western blotting; format: functional, cell-based
Outline: (§2)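 HCA7 cells (DMEM, 10% FBS) treated 0–1 μM for 24 h. Lysates made in Tween 20/protease-inhibitor buffer, sonicated and cleared at 10000g. Protein measured by BCA, 100 μg/lane run on 12.5% SDS-PAGE. Blotted to nitrocellulose, probed for L-FABP, aP2 and β-actin, HRP secondary with ECL detection.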

[7] = biological target: T2, Peroxisome proliferator-activated receptor gamma (Homo sapiens); experiment: Agonist activity at PPARgamma in human HCA7 cells assessed as induction of aP2 expression after 24 hrs by Western blotting; format: functional, cell-based; outline: as §2
[8] = biological target: T2, Peroxisome proliferator-activated receptor gamma (Homo sapiens); experiment: Agonist activity at PPARgamma in human HCA7 cells assessed as induction of L-FABP expression after 24 hrs by Western blotting in presence of GW-9662; format: functional, cell-based
Outline: (§3)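 HCA7 cells given vehicle, the agonist, the antagonist alone, or both together for 24 h. Lysate protein 100 μg/lane on 12.5% SDS-PAGE, transferred to nitrocellulose. Immunoblot probed for L-FABP, aP2 and β-actin with ECL detection.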

[9] = biological target: T2, Peroxisome proliferator-activated receptor gamma (Homo sapiens); experiment: Agonist activity at PPARgamma in human HCA7 cells assessed as induction of aP2 expression after 24 hrs by Western blotting in presence of GW-9662; format: functional, cell-based; outline: as §3
[10] = system: 3T3-L1; experiment: Induction of triglyceride accumulation in mouse 3T3L1 cells at 1 uM after 48 hrs; format: functional, cell-based
Outline: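 Mouse 3T3-L1 cells in DMEM with 10% calf serum, grown to 60% confluence. Differentiation started with 0.1% IBMX plus 1.0% dexamethasone for 48 h. Then 2 days in growth medium with 10 μg/mL human insulin plus compound, then fresh growth medium for 48 h. Lipid droplets stained with Oil Red O and imaged at 200×.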

[11] = biological target: T2, Peroxisome proliferator-activated receptor gamma (Homo sapiens); experiment: Agonist activity at PPARgamma in human HCA7 cells expressing shRNA assessed as induction of peroxisome proliferator response element at 1 uM after 12 hrs by luciferase reporter assay; format: functional, cell-based
Outline: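 HCA7 lines stably carrying control or PPARγ/α/δ shRNA (nucleofection, puromycin selection). Cells at 40% confluence co-transfected with 1.8 μg PPRE-luciferase and 0.2 μg pSVβgal using Lipofectamine 2000. After 6 h, growth medium for 16 h, then 12 h compound in serum-free medium. Luciferase normalized to β-galactosidase; means, SD, n = 6; Student's t test.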

[12] = biological target: T3, Peroxisome proliferator-activated receptor delta (Homo sapiens) (UniProt Q03181); experiment: Agonist activity at PPARdelta in human HCA7 cells assessed as induction of peroxisome proliferator response element at 1 uM after 12 hrs by luciferase reporter assay; format: functional, cell-based
T3 sequence (whole entry): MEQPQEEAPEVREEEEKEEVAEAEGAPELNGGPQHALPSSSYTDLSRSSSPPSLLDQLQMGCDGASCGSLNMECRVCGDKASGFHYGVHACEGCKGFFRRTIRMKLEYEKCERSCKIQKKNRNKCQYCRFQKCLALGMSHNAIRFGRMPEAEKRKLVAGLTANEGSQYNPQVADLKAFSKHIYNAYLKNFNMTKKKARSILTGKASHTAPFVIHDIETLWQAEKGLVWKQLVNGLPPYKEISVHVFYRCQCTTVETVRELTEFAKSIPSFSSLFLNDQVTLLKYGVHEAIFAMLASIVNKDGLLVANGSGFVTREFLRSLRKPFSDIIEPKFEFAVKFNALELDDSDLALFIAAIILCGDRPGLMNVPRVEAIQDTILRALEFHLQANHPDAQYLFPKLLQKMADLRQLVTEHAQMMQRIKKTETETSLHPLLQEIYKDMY
Outline: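 HCA7 human colon cancer cells (which express PPARα, δ and γ) grown in DMEM with 10% FBS to 40% confluence. Transfected with 1.8 μg PPRE-luciferase plus 0.2 μg pSVβgal using Lipofectamine 2000. After 6 h, growth medium for 16 h, then compound in serum-free medium for 12 h. Luciferase normalized to β-galactosidase; n = 6.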

[13] = biological target: T3, Peroxisome proliferator-activated receptor delta (Homo sapiens); experiment: Agonist activity at PPARdelta in human HCA7 cells expressing shRNA assessed as induction of peroxisome proliferator response element at 1 uM after 12 hrs by luciferase reporter assay; format: functional, cell-based
Outline: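 Stable HCA7 lines made by nucleofection with control shRNA or shRNAs to PPARγ, α or δ, then puromycin-selected; silencing checked by immunoblot. Cells transfected with 1.8 μg PPRE-luciferase plus 0.2 μg pSVβgal (Lipofectamine 2000). Medium change after 6 h, growth medium for 16 h, then 1 μM compound serum-free for 12 h. Luciferase normalized to β-galactosidase; n = 6.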

O=C(O)CC1=C/C(=C\c2ccc(-c3ccc(F)cc3F)cc2)c2ccc(F)cc21
EC50 [1]: 100 nM
Activity [2]: inactive

O=C(O)CC1=C/C(=C\c2ccc(Br)cc2)c2ccc(F)cc21
EC50 [1]: 1100 nM
Activity [2]: inactive

O=C(O)CC1=C/C(=C\c2ccc(C(F)(F)F)cc2)c2ccc(F)cc21
EC50 [1]: 2500 nM
Activity [2]: inactive

O=C(O)CC1=CCc2ccc(F)cc21
EC50 [1]: > 10000 nM
Activity [2]: inactive

CS(=O)(=O)c1ccc(/C=C2\C=C(CC(=O)O)c3cc(F)ccc32)cc1
EC50 [1]: > 10000 nM
Activity [2]: inactive

Cc1ccc(/C=C2\C=C(CC(=O)O)c3cc(F)ccc32)cc1
EC50 [1]: 2400 nM
Activity [2]: inactive

COc1ccc(/C=C2\C=C(CC(=O)O)c3cc(F)ccc32)cc1
EC50 [1]: 1300 nM
Activity [2]: inactive

O=C(O)CC1=C/C(=C\c2cccc3ccccc23)c2ccc(F)cc21
Activity [3]: Dose-dependent effect
EC50 [1]: 100 nM
Activity [2]: inactive
Activity [4]: Active
Activity [5]: Active
Activity [6]: Active
Activity [7]: Active
Activity [8]: inactive
Activity [9]: inactive
Activity [10]: Active
Activity [11]: inactive
Activity [12]: Active
Activity [13]: inactive

CSc1ccc(/C=C2\C=C(CC(=O)O)c3cc(F)ccc32)cc1
EC50 [1]: 700 nM
Activity [2]: inactive

O=C(O)CC1=C/C(=C\c2ccc3nccnc3c2)c2ccc(F)cc21
EC50 [1]: > 10000 nM
Activity [2]: inactive

C[S+]([O-])c1ccc(/C=C2\C=C(CC(=O)O)c3cc(F)ccc32)cc1 (stereo unspecified)
EC50 [1]: > 10000 nM
Activity [2]: inactive

O=C(O)CC1=C/C(=C\c2cccc3cccnc23)c2ccc(F)cc21
EC50 [1]: 1500 nM
Activity [2]: inactive

CC(C)(C)Oc1ccc(/C=C2\C=C(CC(=O)O)c3cc(F)ccc32)cc1
EC50 [1]: 1900 nM
Activity [2]: inactive

C#Cc1ccc(/C=C2\C=C(CC(=O)O)c3cc(F)ccc32)cc1
EC50 [1]: 1100 nM
Activity [2]: inactive

CSc1ccc(-c2ccc(/C=C3\C=C(CC(=O)O)c4cc(F)ccc43)cc2)cc1
EC50 [1]: 1500 nM
Activity [2]: inactive

[N-]=[N+]=NCc1ccc(/C=C2\C=C(CC(=O)O)c3cc(F)ccc32)cc1
EC50 [1]: 900 nM
Activity [2]: inactive

O=C(O)CC1=C/C(=C\c2ccc(-c3ccccc3)cc2)c2ccc(F)cc21
EC50 [1]: 100 nM
Activity [2]: inactive

O=C(O)CC1=C/C(=C\c2ccc3ccccc3c2)c2ccc(F)cc21
EC50 [1]: 1200 nM
Activity [2]: inactive

CSc1ccc(/C=C2/C(C)=C(CC(=O)O)c3cc(F)ccc32)cc1
Activity [2]: inactive

O=C(O)CC1=C/C(=C\c2ccccc2)c2ccc(F)cc21
EC50 [1]: 1700 nM
Activity [2]: inactive

O=C(O)CC1=C/C(=C\c2ccc(SC(F)(F)F)cc2)c2ccc(F)cc21
EC50 [1]: 200 nM
Activity [2]: inactive

O=C(O)CC1=C/C(=C\c2ccc(C(=O)O)cc2)c2ccc(F)cc21
EC50 [1]: > 10000 nM
Activity [2]: inactive

O=C(O)CC1=C/C(=C\c2ccc(F)c3ccccc23)c2ccc(F)cc21
EC50 [1]: 100 nM
Activity [2]: inactive

Reference: ChEMBL document CHEMBL1156567, “Sulindac derivatives that activate the peroxisome proliferator-activated receptor gamma but lack cyclooxygenase inhibition” (J Med Chem, 2008)
